Data: ChEMBL document CHEMBL1139574, “Synthesis and biological evaluation of novel bisphosphonates with dual activities on bone in vitro” (2005)

Legend:
Type in all cases: functional
[1] = Inhibitory ratio of osteoclast precursor cells at concentration of 10e-7 M by staining with tartrate-resistant acid […]
Summary of the method: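 Osteoclast precursor cells plated at 5 × 10⁴ cells/well and cultured 8 days with or without bisphosphonate at 10^-7 M. Cells then TRAP-stained, and positive cells with three or more nuclei counted. Inhibitory ratio (%) = (control count − treated count)/control count × 100. Mean ± SE, n = 5.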

Rattus norvegicus [2] = species: Rattus norvegicus; assay: Proliferative activity on the of rat calvaria osteoblasts at concentration of 10e-5 M
Summary of the method: (§1)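 SD rat calvarial osteoblasts plated at 2 × 10⁴ cells/well and exposed to a range of bisphosphonate concentrations for 72 h. Proliferation read by MTT, absorbance at 492 nm. Proliferative ratio (%) = (treated − control)/control × 100. Mean ± SE, n = 3.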

Rattus norvegicus [3] = species: Rattus norvegicus; assay: Proliferative activity on the of rat calvaria osteoblasts at concentration of 10e-6 M; summary of the method: as §1
Rattus norvegicus [4] = species: Rattus norvegicus; assay: Proliferative activity on the of rat calvaria osteoblasts at concentration of 10e-7 M; summary of the method: as §1
Rattus norvegicus [5] = species: Rattus norvegicus; assay: Proliferative activity on the of rat calvaria osteoblasts at concentration of 10e-8 M; summary of the method: as §1
[6] = Inhibitory activity of bone gamma-carboxyglutamate (gla) protein (osteocalcin) was determined at concentration of 10e-6 M in cell lysates
Summary of the method: (§2)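 Newborn Sprague-Dawley rat calvarial osteoblast-enriched cultures seeded at 5 × 10³ cells/well and treated for 72 h. Osteocalcin measured in cell lysates by radioimmunoassay. Normalized to viable cell number from MTT. Mean ± SE, n = 5.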

[7] = Inhibitory activity of bone gamma-carboxyglutamate (gla) protein (osteocalcin) was determined at concentration of 10e-7 M in cell lysates; summary of the method: as §2
[8] = Inhibitory activity of bone gamma-carboxyglutamate (gla) protein (osteocalcin) was determined at concentration of 10e-8 M in cell lysates; summary of the method: as §2
[9] = Inhibitory activity of bone gamma-carboxyglutamate (gla) protein (osteocalcin) was determined at concentration of 10e-9 M in cell lysates; summary of the method: as §2
[10] = target: T1, Alkaline phosphatase, tissue-nonspecific isozyme (Rattus norvegicus) (UniProt P08289); assay: Inhibitory activity of Alkaline phosphatase was determined at concentration of 10e-6 M using p-nitrophenylphosphate as the substrate
T1 sequence (whole entry): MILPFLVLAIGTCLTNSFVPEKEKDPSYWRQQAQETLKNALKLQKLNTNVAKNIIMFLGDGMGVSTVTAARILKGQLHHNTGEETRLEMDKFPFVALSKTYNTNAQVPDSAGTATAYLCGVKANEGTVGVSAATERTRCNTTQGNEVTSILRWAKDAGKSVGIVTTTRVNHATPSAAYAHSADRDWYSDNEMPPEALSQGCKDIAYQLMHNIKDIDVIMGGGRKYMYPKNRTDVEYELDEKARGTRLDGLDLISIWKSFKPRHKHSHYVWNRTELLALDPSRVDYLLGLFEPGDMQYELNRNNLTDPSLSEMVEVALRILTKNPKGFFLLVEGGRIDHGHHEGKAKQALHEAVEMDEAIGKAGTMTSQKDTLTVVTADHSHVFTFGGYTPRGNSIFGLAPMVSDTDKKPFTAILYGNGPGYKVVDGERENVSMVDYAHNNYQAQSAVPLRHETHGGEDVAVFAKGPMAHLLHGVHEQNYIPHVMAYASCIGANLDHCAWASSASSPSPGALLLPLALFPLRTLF
Summary of the method: (§3)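 Primary osteoblast-enriched cells from newborn Sprague-Dawley rat calvaria, cultured in DMEM at 37 °C under 5% CO2. Seeded at 5 × 10³ cells/well and exposed to test agent for 72 h. Alkaline phosphatase activity measured with p-nitrophenylphosphate substrate. Values normalized to viable cell number from the MTT assay. Mean ± SE, n = 5.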

[11] = target: T1, Alkaline phosphatase, tissue-nonspecific isozyme (Rattus norvegicus); assay: Inhibitory activity of Alkaline phosphatase was determined at concentration of 10e-7 M using p-nitrophenylphosphate as the substrate; summary of the method: as §3
[12] = target: T1, Alkaline phosphatase, tissue-nonspecific isozyme (Rattus norvegicus); assay: Inhibitory activity of Alkaline phosphatase was determined at concentration of 10e-8 M using p-nitrophenylphosphate as the substrate; summary of the method: as §3
[13] = target: T1, Alkaline phosphatase, tissue-nonspecific isozyme (Rattus norvegicus); assay: Inhibitory activity of Alkaline phosphatase was determined at concentration of 10e-9 M using p-nitrophenylphosphate as the substrate; summary of the method: as §3

Compound | inhibition at 0.1 µM [1] | Proliferation (Rattus norvegicus [2]) | Proliferation (Rattus norvegicus [3]) | Proliferation (Rattus norvegicus [4]) | Proliferation (Rattus norvegicus [5]) | further results
O=C(NCCCCCC(O)(P(=O)(O)O)P(=O)(O)O)c1cccc(Cl)c1 | 15.9% |  |  |  |  | 
COc1cccc(C(=O)NCCC(O)(P(=O)([O-])O)P(=O)([O-])O)c1.[Na+].[Na+] | 26.9% | 8.9% | 7.1% | -5.5% | 0.6% | 
Cc1ccccc1C(=O)NCCCCCC(O)(P(=O)(O)O)P(=O)(O)O | 9.4% |  |  |  |  | 
COc1cccc(C(=O)NCCCC(O)(P(=O)([O-])O)P(=O)([O-])O)c1.[Na+].[Na+] | 34.2% | 0.7% | -5.5% | -12.4% | 3.7% | 
O=C(NCCC(O)(P(=O)([O-])O)P(=O)([O-])O)c1ccc2c(c1)OCO2.[Na+].[Na+] | 60.2% | 9.3% | -8.3% | -7.3% | -0.2% | 
O=C(NCCCC(O)(P(=O)(O)O)P(=O)(O)O)c1ccccc1 | 35.6% |  |  |  |  | 
Cc1ccc(C(=O)NCCC(O)(P(=O)(O)O)P(=O)(O)O)cc1 | 30.4% |  |  |  |  | 
O=C(NCCC(O)(P(=O)(O)O)P(=O)(O)O)c1ccccc1 | 9.5% |  |  |  |  | 
Cc1ccccc1C(=O)NCCCC(O)(P(=O)(O)O)P(=O)(O)O | 30.3% |  |  |  |  | 
COc1ccc(C(=O)NCCCCCC(O)(P(=O)(O)O)P(=O)(O)O)cc1 | 39% |  |  |  |  | 
COc1cc([N+](=O)[O-])cc(C(=O)NCCC(O)(P(=O)([O-])O)P(=O)([O-])O)c1OC.[Na+].[Na+] | 64.4% | 17.7% | -1.5% | 21.4% | -0.8% | 
COc1cccc(C(=O)NCCC(O)(P(=O)([O-])O)P(=O)([O-])O)c1OC.[Na+].[Na+] | 68.1% | 35.2% | 47.4% | 74.4% | 26.6% | Activity [6]: 11.7; Activity [7]: 8.63; Activity [8]: 4.73; Activity [9]: 4.07; Activity [10]: 3.6; Activity [11]: 2.15; Activity [12]: 0.75; Activity [13]: 0.56
